Experiments:
[1] = Drug uptake in tumor of C57BL/6J mouse xenografted with mouse B16F0 cells at 3.7 MBq, iv after 72 hrs by gamma scintigraphic imaging analysis relative to control; assay type: ADME, organism-based, Neoplasm; details: in vivo
Outline: (§1)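 Male C57BL/6J mice (6-8 weeks) bearing subcutaneous B16F0 tumours (3×10^5 cells in PBS, right flank, isoflurane anaesthesia); on day 14 after implant, [125I]-labelled tracer given i.v. via tail vein, 3.7 MBq/mouse, in physiological serum (some tracers in 5% ethanol/physiological serum); 3-8 animals per compound. Under i.p. ketamine (100 mg/kg)–xylazine (10 mg/kg), 10 min planar scintigrams acquired in prone position, 15% window on 35 keV peak.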

[2] = Drug uptake in tumor of C57BL/6J mouse xenografted with mouse B16F0 cells at 3.7 MBq, iv after 6 hrs by gamma scintigraphic imaging analysis relative to control; assay type: ADME, organism-based, Neoplasm; details: in vivo; outline: as §1
[3] = Drug uptake in tumor of C57BL/6J mouse xenografted with mouse B16F0 cells at 3.7 MBq, iv after 5 days by gamma scintigraphic imaging analysis relative to control; assay type: ADME, organism-based, Neoplasm; details: in vivo, 120 h; outline: as §1
[4] = Drug uptake in tumor of C57BL/6J mouse xenografted with mouse B16F0 cells at 3.7 MBq, iv after 24 hrs by gamma scintigraphic imaging analysis relative to control; assay type: ADME, organism-based, Neoplasm; details: in vivo; outline: as §1
[5] = Drug uptake in tumor of C57BL/6J mouse xenografted with mouse B16F0 cells at 3.7 MBq, iv after 1 hr by gamma scintigraphic imaging analysis relative to control; assay type: ADME, organism-based, Neoplasm; details: in vivo; outline: as §1
[6] = Drug uptake in tumor of C57BL/6J mouse xenografted with mouse B16F0 cells at 3.7 MBq, iv after 10 days by gamma scintigraphic imaging analysis relative to control; assay type: ADME, organism-based, Neoplasm; details: in vivo, 240 h; outline: as §1
[7] = Drug uptake in tumor of C57BL/6J mouse xenografted with mouse B16F0 cells at 3.7 MBq, iv after 7 days by gamma scintigraphic imaging analysis relative to control; assay type: ADME, organism-based, Neoplasm; details: in vivo, 168 h; outline: as §1
[8] = Drug uptake in tumor of C57BL/6J mouse xenografted with mouse B16F0 cells at 3.7 MBq, iv after 3 hrs by gamma scintigraphic imaging analysis relative to control; assay type: ADME, organism-based, Neoplasm; details: in vivo; outline: as §1
[9] = Drug uptake in tumor of C57BL/6J mouse xenografted with mouse B16F0 cells at 3.7 MBq, iv after 14 days by gamma scintigraphic imaging analysis relative to control; assay type: ADME, organism-based, Neoplasm; details: in vivo, 336 h; outline: as §1
[10] = Ratio of drug uptake in tumor to muscle in C57BL/6J mouse xenografted with mouse B16F0 cells at 3.7 MBq, iv after 1 hr; details: in vivo
Mus musculus = experiment: Toxicity against C57BL/6J mouse xenografted with mouse B16F0 cells assessed as mortality at 3.7 MBq, iv after 2 days; assay type: organism-based; details: in vivo, 48 h
Outline: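 Male C57BL/6J mice (6-8 weeks) were inoculated s.c. on the right flank with 3×10^5 B16F0 cells in 0.1 mL PBS under 2% isoflurane. On day 14 after implant they received the [125I]-labelled tracer i.v. via the tail vein at 3.7 MBq/mouse, in physiological serum (5% ethanol in physiological serum for non-salt forms), with 3–8 animals per compound. Survival was recorded 2 days post-injection.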

With `CCN(CCNC(=O)c1cnc2cc([125I])ccc2n1)CCOCCOCCOCCF.Cl` as the compound, how does the Drug uptake [1] read?
Its Drug uptake is 8.6 % ID/g.

And the Drug uptake [2]?
Its Drug uptake is 12.1 % ID/g.

What about the Drug uptake [3] of the same compound?
Its Drug uptake is 5.8 % ID/g.

What about the Drug uptake [4] of the same compound?
Its Drug uptake is 12.4 % ID/g.

What about the Drug uptake [5] of the same compound?
Its Drug uptake is 11.7 % ID/g.

And the Drug uptake [6]?
Its Drug uptake is 1.3 % ID/g.

What about the Drug uptake [7] of the same compound?
Its Drug uptake is 2.7 % ID/g.

And the Drug uptake [8]?
Its Drug uptake is 12.1 % ID/g.

What about the Drug uptake [9] of the same compound?
The Drug uptake was 0.6 % ID/g.

And the Ratio [10]?
Its Ratio is 5.76.

Which results are given for `CCN(CCNC(=O)c1cnc2cc([125I])ccc2n1)Cc1cn(CCF)nn1.Cl`?
Drug uptake [1]: 11 % ID/g; Drug uptake [2]: 15.9 % ID/g; Drug uptake [3]: 8.6 % ID/g; Drug uptake [4]: 15.6 % ID/g; Drug uptake [5]: 13 % ID/g; Drug uptake [6]: 3.7 % ID/g; Drug uptake [7]: 5.3 % ID/g; Drug uptake [8]: 14.5 % ID/g; Drug uptake [9]: 1.8 % ID/g; Ratio [10]: 5.76

For `CCN(CC#CCF)CCNC(=O)c1cnc2cc([125I])ccc2n1.Cl`, which Drug uptake [1] is on record?
The Drug uptake was 14.9 % ID/g.

And the Drug uptake [2]?
The Drug uptake was 23.3 % ID/g.

What about the Drug uptake [3] of the same compound?
The Drug uptake was 11.6 % ID/g.

What about the Drug uptake [4] of the same compound?
The Drug uptake was 23.5 % ID/g.

What about the Drug uptake [5] of the same compound?
The Drug uptake was 12.3 % ID/g.

What about the Drug uptake [6] of the same compound?
Its Drug uptake is 4.2 % ID/g.

What about the Drug uptake [7] of the same compound?
Its Drug uptake is 8 % ID/g.

What about the Drug uptake [8] of the same compound?
The Drug uptake was 18.3 % ID/g.

What about the Drug uptake [9] of the same compound?
Its Drug uptake is 2.2 % ID/g.

And the Ratio [10]?
The Ratio was 5.76.

For `CCN(CCF)CCNC(=O)c1cnc2cc([125I])ccc2n1.Cl`, which Drug uptake [1] is on record?
The Drug uptake was 20 % ID/g.

What about the Drug uptake [2] of the same compound?
Its Drug uptake is 25 % ID/g.

What about the Drug uptake [3] of the same compound?
Its Drug uptake is 8.4 % ID/g.

And the Drug uptake [4]?
The Drug uptake was 24.8 % ID/g.

What about the Drug uptake [5] of the same compound?
The Drug uptake was 21.4 % ID/g.

What about the Activity (Mus musculus) of the same compound?
The Activity was “Toxic”.

What about the Drug uptake [6] of the same compound?
The Drug uptake was 1.6 % ID/g.

What about the Drug uptake [8] of the same compound?
The Drug uptake was 22.5 % ID/g.

What about the Drug uptake [9] of the same compound?
The Drug uptake was 0.6 % ID/g.

Which Drug uptake [1] does the source give for `CCN(C/C=C/CF)CCNC(=O)c1cnc2cc([125I])ccc2n1.Cl` here?
Its Drug uptake is 10 % ID/g.

And the Drug uptake [2]?
The Drug uptake was 13.9 % ID/g.

What about the Drug uptake [3] of the same compound?
The Drug uptake was 5.6 % ID/g.

What about the Drug uptake [4] of the same compound?
Its Drug uptake is 15 % ID/g.

And the Drug uptake [5]?
The Drug uptake was 10.8 % ID/g.

What about the Drug uptake [6] of the same compound?
The Drug uptake was 1.9 % ID/g.

And the Drug uptake [7]?
Its Drug uptake is 3.3 % ID/g.

What about the Drug uptake [8] of the same compound?
The Drug uptake was 12.3 % ID/g.

And the Drug uptake [9]?
Its Drug uptake is 1.3 % ID/g.

And the Ratio [10]?
Its Ratio is 5.76.

Which Drug uptake [1] does the source give for `CCN(CCCF)CCNC(=O)c1cnc2cc([125I])ccc2n1` here?
Its Drug uptake is 8.5 % ID/g.

What about the Drug uptake [2] of the same compound?
The Drug uptake was 15.3 % ID/g.

What about the Drug uptake [3] of the same compound?
The Drug uptake was 5.4 % ID/g.

What about the Drug uptake [4] of the same compound?
Its Drug uptake is 11.4 % ID/g.

And the Drug uptake [5]?
The Drug uptake was 10 % ID/g.

And the Drug uptake [6]?
Its Drug uptake is 1.4 % ID/g.

What about the Drug uptake [7] of the same compound?
Its Drug uptake is 3 % ID/g.

And the Drug uptake [8]?
Its Drug uptake is 13.5 % ID/g.

And the Drug uptake [9]?
The Drug uptake was 0.8 % ID/g.

With `CCN(CCNC(=O)c1cnc2cc([125I])ccc2n1)CCOCCOCCOCCOCCOCCOCCOCCF` as the compound, how does the Drug uptake [1] read?
Its Drug uptake is 3.8 % ID/g.

What about the Drug uptake [2] of the same compound?
The Drug uptake was 7.2 % ID/g.

And the Drug uptake [3]?
The Drug uptake was 2.7 % ID/g.

What about the Drug uptake [4] of the same compound?
The Drug uptake was 6.8 % ID/g.

And the Drug uptake [5]?
The Drug uptake was 6.8 % ID/g.

And the Drug uptake [6]?
Its Drug uptake is 0.8 % ID/g.

And the Drug uptake [7]?
The Drug uptake was 1.5 % ID/g.

What about the Drug uptake [8] of the same compound?
Its Drug uptake is 7.8 % ID/g.

What about the Drug uptake [9] of the same compound?
Its Drug uptake is 0.3 % ID/g.

— ChEMBL document CHEMBL2375235, “Synthesis, radioiodination and in vivo screening of novel potent iodinated and fluorinated radiotracers as melanoma imaging and therapeutic probes” (Eur J Med Chem, 2013)
